High-throughput results deposited in PubChem by several laboratories.
SR-BI DiI-HDL act – activators of SR-BI mediated DiI-HDL uptake, primary screen, ldlA[mSR-BI] CHO cells, DiI fluorescence; 3 h; 100 = double the neutral-control signal; activation, % at 12.5 µM; 320,000 compounds, 0.096% hits; AID 504775, 2011;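 active means mean replicate activation of at least 60% and every replicate at or above 60%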;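 further: 0% = median plate neutral-control signal and 100% = twice that signal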
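Material: SR-BI-overexpressing, LDLR-lacking CHO cells; schedule: compound exposure 3 h, 37 °C; reagent: DiI-labelled HDL at 10 µg/mL final; technique: bottom-read fluorescence, 550/595 nm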
V-ATPase pHluor – regulators of yeast V-ATPase proton pumping, primary screen, pHLuorin cytosolic pH fluorescence; 350,000 compounds, 0.37% hits; S. cerevisiae; response, % at 10 µM; AID 504577, 2011; in the data active means response mostly above about 7.3%, no sharp cut-off; inactive means mostly below about 5.4%; further: actives read high
Vif imaging – HIV Vif self-association inhibitors, primary screen, imaging, HEK293T, single point | 340,000 compounds, 0.35% hits | HEK293T cells, Vif self-association by quenched fluorescence, 24 h | inhibition, % at 7.49 µM; in the data active means inhibition above about 50%, passing the limit was not always enough
NTR1 agonist – agonists of human NTR1, primary screen, imaging, U2OS cells, beta-arrestin-GFP, high content; NTR1-U2OS beta-arrestin-GFP spot imaging, agonist mode; activation, % at 20 µM; 330,000 compounds, 0.17% hits; AID 493036, 2011;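 active means activation at or above 40% of the spot to cytoplasm intensity ratio, with at least 20 cells analyzed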;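 further: 0% = DMSO without peptide and 100% = 100 nM NTR1 peptide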
Target sequence (P30989 whole entry, looked up): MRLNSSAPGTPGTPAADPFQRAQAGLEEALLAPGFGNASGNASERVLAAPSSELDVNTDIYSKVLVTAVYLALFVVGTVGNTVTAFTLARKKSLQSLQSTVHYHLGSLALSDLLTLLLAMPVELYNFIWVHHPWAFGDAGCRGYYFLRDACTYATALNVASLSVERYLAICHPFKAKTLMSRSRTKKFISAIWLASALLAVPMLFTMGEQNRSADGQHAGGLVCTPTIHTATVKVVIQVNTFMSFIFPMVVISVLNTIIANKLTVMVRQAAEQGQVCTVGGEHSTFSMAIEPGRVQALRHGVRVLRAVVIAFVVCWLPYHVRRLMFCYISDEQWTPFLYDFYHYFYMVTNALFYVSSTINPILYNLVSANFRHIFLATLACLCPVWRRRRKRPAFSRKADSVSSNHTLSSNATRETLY
CaV13 ICDI inh – Disruptors of the CACNA1D IQ motif to Ca2+-dependent inactivation inhibitor domain association, primary screening, Förster resonance energy transfer in intact living …. HEK cells, CFP/YFP FRET ICDI-IQ, plate reader, 10 min; percent FRET-ratio fall versus neutral wells. 340,000 compounds, 0.098% hits. inhibition, % at 12.3 µM;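 active means mean replicate inhibition of at least 30% and at least 1% of replicates passing that level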;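 further: 0% = median of the neutral control wells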
SR-BI DiI inh – inhibitors of SR-BI mediated HDL lipid uptake, primary screen, ldlA[mSR-BI] cells, fluorescence, single point; Scavenger receptor class B member 1 (Mus musculus), Q61009; ldlA[mSR-BI] CHO cells, DiI-HDL uptake fluorescence, 3 h; inhibition, % at 12.5 µM; 320,000 compounds, 0.96% hits;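 active means mean replicate inhibition of at least 70% and a set share of replicates each scoring 70 or more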;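 further: 0% = median of neutral control wells and 100% = median of positive control wells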
The depositor's hits bear a star. Rows were chosen to be rich in hits. Some 1.7% of all compounds tested hit in one or more screens of this group.

Results for COCCN=c1scc(-c2ccccc2)n1/N=C/c1c[nH]c2ccccc12 ?
SR-BI DiI-HDL act: -83; V-ATPase pHluor: -2; Vif imaging: 2; NTR1 agonist: 10; CaV13 ICDI inh: -5; SR-BI DiI inh: 83*

Results for Cc1ccc(C)c(-n2c(Cc3cc(=O)[nH]c(=O)[nH]3)nnc2SC(C)C)c1 ?
SR-BI DiI-HDL act: 15; V-ATPase pHluor: -2; Vif imaging: 0; NTR1 agonist: 4; CaV13 ICDI inh: 39*; SR-BI DiI inh: -15

What do the screens show for `CC(C)CCN1CCN(Cc2nc(-c3ccc(F)cc3)cs2)CC1CCO` (stereo not given)?
SR-BI DiI-HDL act: 18; V-ATPase pHluor: -3; Vif imaging: -1; NTR1 agonist: 0; CaV13 ICDI inh: -4; SR-BI DiI inh: -18

What do the screens show for `Nc1cc(=O)[nH]c(SCC(=O)NNC(=O)c2ccccc2)n1`?
SR-BI DiI-HDL act: 1; V-ATPase pHluor: 0; Vif imaging: -5; NTR1 agonist: 0; CaV13 ICDI inh: -2; SR-BI DiI inh: -1

What do the screens show for `O=C(/C=C/c1cccs1)NC(=S)NNC(=O)c1ccccc1O`?
SR-BI DiI-HDL act: -101; V-ATPase pHluor: 2; Vif imaging: -14; NTR1 agonist: 4; CaV13 ICDI inh: -5; SR-BI DiI inh: 101*

Results for Cc1sc(NC(=O)Cn2cnnn2)nc1-c1ccc(Cl)cc1 ?
SR-BI DiI-HDL act: -10; V-ATPase pHluor: 0; NTR1 agonist: 1; CaV13 ICDI inh: -5; SR-BI DiI inh: 10

How did COc1ccc(NC(=O)c2cc([N+](=O)[O-])ccc2N2CCCC2)cc1S(N)(=O)=O do in these assays?
SR-BI DiI-HDL act: 2; V-ATPase pHluor: 3; Vif imaging: 22; NTR1 agonist: 0; CaV13 ICDI inh: -7; SR-BI DiI inh: -2

How did O=C(CSc1ncccn1)N/N=C/c1ccc2c(c1)OCO2 do in these assays?
SR-BI DiI-HDL act: -1; V-ATPase pHluor: -6; Vif imaging: 12; NTR1 agonist: 0; CaV13 ICDI inh: -8; SR-BI DiI inh: 1

What do the screens show for `O=C(Cc1csc(-c2ccccc2)n1)NCc1ccc(F)cc1`?
SR-BI DiI-HDL act: 9; V-ATPase pHluor: 3; Vif imaging: 5; NTR1 agonist: 0; CaV13 ICDI inh: -3; SR-BI DiI inh: -9

What do the screens show for `CCc1ccc(/C(C)=N\Nc2ccc([N+](=O)[O-])cc2)cc1`?
SR-BI DiI-HDL act: -34; V-ATPase pHluor: 0; Vif imaging: 60*; NTR1 agonist: -1; CaV13 ICDI inh: -12; SR-BI DiI inh: 34

How did Cc1cc(NC(=O)c2sccc2C)n(-c2nc3ccccc3[nH]2)n1 do in these assays?
SR-BI DiI-HDL act: -78; V-ATPase pHluor: -4; Vif imaging: -4; NTR1 agonist: 18; CaV13 ICDI inh: -6; SR-BI DiI inh: 78*

How did Cc1ccc2c(c1)N(C(=O)c1ccco1)C(C)(C)c1ssc(=S)c1-2 do in these assays?
SR-BI DiI-HDL act: -94; V-ATPase pHluor: -3; NTR1 agonist: 6; CaV13 ICDI inh: -5; SR-BI DiI inh: 94*

What do the screens show for `Cc1cccc(COc2ccc(S(=O)(=O)N3CCOCC3)cc2[N+](=O)[O-])c1`?
SR-BI DiI-HDL act: -30; V-ATPase pHluor: -1; Vif imaging: -4; NTR1 agonist: 2; CaV13 ICDI inh: -5; SR-BI DiI inh: 30

Results for N#Cc1cccc(C(=O)Nc2ccc(S(=O)(=O)Nc3nccs3)cc2)c1 ?
SR-BI DiI-HDL act: 31; V-ATPase pHluor: -1; Vif imaging: 66*; NTR1 agonist: 0; CaV13 ICDI inh: -3; SR-BI DiI inh: -31

What do the screens show for `CC(C)CNC(=O)c1cccc(NC(=O)c2ccc3c(c2)C(=O)N(C)C3=O)c1`?
SR-BI DiI-HDL act: -81; V-ATPase pHluor: 4; Vif imaging: -3; NTR1 agonist: 2; CaV13 ICDI inh: -6; SR-BI DiI inh: 81*

What do the screens show for `O=C(CC(C(=O)O)C1CCCO1)Nc1cccc(C(F)(F)F)c1` (stereo not given)?
SR-BI DiI-HDL act: 21; V-ATPase pHluor: -4; Vif imaging: -4; NTR1 agonist: 0; CaV13 ICDI inh: -5; SR-BI DiI inh: -21

How did Cc1nn(-c2ccccc2)c(N2CCCC2)c1/C=N/NC(=O)c1cc(-c2ccccc2)nc2ccccc12 do in these assays?
SR-BI DiI-HDL act: -88; V-ATPase pHluor: -3; Vif imaging: 0; NTR1 agonist: 2; CaV13 ICDI inh: -4; SR-BI DiI inh: 88*

How did CC(C)(C)C(C(=O)n1cccc1C#N)c1ccccc1 (stereo not given) do in these assays?
SR-BI DiI-HDL act: -37; V-ATPase pHluor: 1; Vif imaging: -1; NTR1 agonist: 1; CaV13 ICDI inh: -6; SR-BI DiI inh: 37

What do the screens show for `COc1ccc(Cl)cc1NC(=O)c1c(-c2ccccc2)noc1C`?
SR-BI DiI-HDL act: -76; V-ATPase pHluor: 2; Vif imaging: 1; NTR1 agonist: -2; SR-BI DiI inh: 76*

How did CCOc1ccc(NC(=O)CN2CCN(CC(=O)Nc3ccc(OC)cc3OC)CC2)cc1 do in these assays?
SR-BI DiI-HDL act: -62; V-ATPase pHluor: 3; Vif imaging: -1; NTR1 agonist: -1; CaV13 ICDI inh: -4; SR-BI DiI inh: 62

What do the screens show for `COc1ccc2oc(=N)c(C(=O)Nc3ccccc3Cl)cc2c1`?
SR-BI DiI-HDL act: -72; V-ATPase pHluor: -1; Vif imaging: -2; NTR1 agonist: 9; CaV13 ICDI inh: -20; SR-BI DiI inh: 72*

Results for COC(=O)c1ccc2c(c1)C(=O)/C(=C/c1ccc(C)cc1)O2 ?
SR-BI DiI-HDL act: -6; V-ATPase pHluor: 1; Vif imaging: -6; NTR1 agonist: 3; CaV13 ICDI inh: -3; SR-BI DiI inh: 6

How did N#Cc1c(C(F)(F)F)cc(-c2ccccc2)nc1SCC(=O)Nc1sc2c(c1C#N)CCC2 do in these assays?
SR-BI DiI-HDL act: -106; V-ATPase pHluor: -3; Vif imaging: -8; NTR1 agonist: -7; SR-BI DiI inh: 106*

What do the screens show for `COc1ccccc1C(=O)OCCNC(=O)Cn1cnc2c1c(=O)n(C)c(=O)n2C`?
SR-BI DiI-HDL act: 32; V-ATPase pHluor: 0; Vif imaging: 3; NTR1 agonist: 1; CaV13 ICDI inh: -3; SR-BI DiI inh: -32

Results for Cc1cnc(NC(=O)c2cc3c(C)nn(-c4ccccc4)c3s2)s1 ?
SR-BI DiI-HDL act: -76; V-ATPase pHluor: 0; Vif imaging: 53*; NTR1 agonist: 7; CaV13 ICDI inh: -7; SR-BI DiI inh: 76*

How did COc1ccc(NC(=O)C2CC2(Cl)Cl)cc1S(=O)(=O)N1CCCCC1 (stereo not given) do in these assays?
V-ATPase pHluor: 4; CaV13 ICDI inh: -12

Results for COc1ccc(OC)c(/C=N/Nc2nc(C)cc(=O)[nH]2)c1 ?
SR-BI DiI-HDL act: -16; V-ATPase pHluor: -3; Vif imaging: 5; NTR1 agonist: 0; CaV13 ICDI inh: -5; SR-BI DiI inh: 16

How did CCOc1cc(NC(=S)Nc2ccccc2OC)c(OCC)cc1NC(=O)c1ccccc1C do in these assays?
SR-BI DiI-HDL act: -87; V-ATPase pHluor: 3; Vif imaging: -16; NTR1 agonist: 2; CaV13 ICDI inh: -6; SR-BI DiI inh: 87*
